Reference: ChEMBL document CHEMBL1275455, “Resistance and virulence of Pseudomonas aeruginosa clinical strains overproducing the MexCD-OprJ efflux pump” (2008)
Converted amounts (≈) assume the structure as drawn.

How the values were obtained:
Pseudomonas aeruginosa [1] = assay: Antibacterial activity against Pseudomonas aeruginosa FE60 by twofold serial dilution method; assay type: functional
In short: (§1)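 MIC by twofold serial dilution in Mueller-Hinton agar with adjusted Ca2+ and Mg2+, spotted with a Steers multiple inoculator at about 10^4 CFU per spot. Plates were incubated at 37°C and read visually at 18 and 24 h. Values are modal MICs of three independent determinations.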

Pseudomonas aeruginosa [2] = assay: Antibacterial activity against Pseudomonas aeruginosa 3308 by twofold serial dilution method; assay type: functional
In short: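 MIC by serial twofold agar dilution in cation-adjusted Mueller-Hinton agar, about 10^4 CFU per spot applied with Steers multiple inoculator; plates at 37°C, read visually at 18 and 24 h. Modal values of three independent determinations. For pNF225 carriers, 150 μg/ml ticarcillin was added to growth cultures.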

Pseudomonas aeruginosa [3] = assay: microbe, parasite or virus in culture; conditions: 2126
Pseudomonas aeruginosa [4] = assay: Antibacterial activity against Pseudomonas aeruginosa 1956 by twofold serial dilution method; assay type: functional; in short: as §1
Pseudomonas aeruginosa [5] = assay: microbe, parasite or virus in culture; conditions: 2439
Pseudomonas aeruginosa [6] = assay: Antibacterial activity against Pseudomonas aeruginosa FK06 by twofold serial dilution method; assay type: functional; in short: as §1
Pseudomonas aeruginosa [7] = assay: Antibacterial activity against Pseudomonas aeruginosa PAO1 by twofold serial dilution method; assay type: functional; in short: as §1
Pseudomonas aeruginosa [8] = assay: Antibacterial activity against Pseudomonas aeruginosa EryR by twofold serial dilution method; assay type: functional; in short: as §1
Pseudomonas aeruginosa [9] = assay: Antibacterial activity against Pseudomonas aeruginosa 1956 harboring pNF225 carrying nfxB by twofold serial dilution method; assay type: functional
In short: (§2)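 nfxB plasmid pNF225 was electroporated into the strains and kept by adding 150 μg/ml ticarcillin to growth media. MIC by twofold serial dilution in cation-adjusted Mueller-Hinton agar, about 10^4 CFU per spot by Steers inoculator, at 37°C. Plates were read visually at 18 and 24 h. Values are modal MICs of three independent determinations.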

Pseudomonas aeruginosa [10] = assay: Antibacterial activity against Pseudomonas aeruginosa EryR harboring pNF225 carrying nfxB by twofold serial dilution method; assay type: functional; in short: as §2
Pseudomonas aeruginosa [11] = assay: Antibacterial activity against Pseudomonas aeruginosa 3308 harboring pNF225 carrying nfxB by twofold serial dilution method; assay type: functional; in short: as §2
Pseudomonas aeruginosa [12] = assay: Antibacterial activity against Pseudomonas aeruginosa 2439 harboring pNF225 carrying nfxB by twofold serial dilution method; assay type: functional; in short: as §2
Pseudomonas aeruginosa [13] = assay: Antibacterial activity against Pseudomonas aeruginosa 2126 harboring pNF225 carrying nfxB by twofold serial dilution method; assay type: functional; in short: as §2
Pseudomonas aeruginosa [14] = assay: Antibacterial activity against Pseudomonas aeruginosa FK06 harboring pNF225 carrying nfxB by twofold serial dilution method; assay type: functional; in short: as §2
Pseudomonas aeruginosa [15] = assay: Activity of beta-lactamase AmpC in Pseudomonas aeruginosa 2439 by spectrophotometry
In short: (§3)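 Crude French press lysates tested spectrophotometrically with nitrocefin; activity in nmol nitrocefin·min−1·mg protein−1. Induced activity obtained by adding 50 μg/ml cefoxitin to MHB culture 3 h before end of incubation; uninduced without. Triplicate measurements per strain; run-to-run variation under 15%.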

Pseudomonas aeruginosa [16] = assay: Activity of beta-lactamase AmpC in Pseudomonas aeruginosa 3308 by spectrophotometry; in short: as §3
Pseudomonas aeruginosa [17] = assay: Activity of beta-lactamase AmpC in Pseudomonas aeruginosa 1956 by spectrophotometry; in short: as §3
Pseudomonas aeruginosa [18] = assay: Activity of beta-lactamase AmpC in Pseudomonas aeruginosa 2126 by spectrophotometry; in short: as §3
Pseudomonas aeruginosa [19] = assay: Activity of beta-lactamase AmpC in Pseudomonas aeruginosa EryR by spectrophotometry; in short: as §3
[20] = test system: Pseudomonas aeruginosa PAO1; assay: Activity of beta-lactamase AmpC in Pseudomonas aeruginosa PAO1 by spectrophotometry; in short: as §3

Row | Molecule | MIC (Pseudomonas aeruginosa [1]) [µg/mL] | MIC (Pseudomonas aeruginosa [2]) [µg/mL] | MIC (Pseudomonas aeruginosa [3]) [µg/mL] | MIC (Pseudomonas aeruginosa [4]) [µg/mL] | MIC (Pseudomonas aeruginosa [5]) [µg/mL] | MIC (Pseudomonas aeruginosa [6]) [µg/mL] | MIC (Pseudomonas aeruginosa [7]) [µg/mL] | MIC (Pseudomonas aeruginosa [8]) [µg/mL] | MIC (Pseudomonas aeruginosa [9]) [µg/mL] | MIC (Pseudomonas aeruginosa [10]) [µg/mL] | MIC (Pseudomonas aeruginosa [11]) [µg/mL] | MIC (Pseudomonas aeruginosa [12]) [µg/mL] | MIC (Pseudomonas aeruginosa [13]) [µg/mL] | MIC (Pseudomonas aeruginosa [14]) [µg/mL] | Activity (Pseudomonas aeruginosa [15]) [nmol/min/mg] | Activity (Pseudomonas aeruginosa [16]) [nmol/min/mg] | Activity (Pseudomonas aeruginosa [17]) [nmol/min/mg] | Activity (Pseudomonas aeruginosa [18]) [nmol/min/mg] | Activity (Pseudomonas aeruginosa [19]) [nmol/min/mg] | Activity [20] [nmol/min/mg]
1 | CC1(C)S[C@@H]2[C@H](NC(=O)[C@H](C(=O)O)c3ccsc3)C(=O)N2[C@H]1C(=O)O [TICARCILLIN] | 16 (≈ 41.6 µM) | 2 (≈ 5.2 µM) | 4 (≈ 10.4 µM) | 8 (≈ 20.8 µM) | 4 (≈ 10.4 µM) | 4 (≈ 10.4 µM) | 16 (≈ 41.6 µM) | 2 (≈ 5.2 µM) | – | – | – | – | – | – | – | – | – | – | – | –
2 | NCC[C@H](O)C(=O)N[C@@H]1C[C@H](N)[C@@H](O[C@H]2O[C@H](CN)[C@@H](O)[C@H](O)[C@H]2O)[C@H](O)[C@H]1O[C@H]1O[C@H](CO)[C@@H](O)[C@H](N)[C@H]1O [AMIKACIN] | 1 (≈ 1.71 µM) | 0.5 (≈ 0.854 µM) | 1 (≈ 1.71 µM) | 1 (≈ 1.71 µM) | 1 (≈ 1.71 µM) | 1 (≈ 1.71 µM) | 4 (≈ 6.83 µM) | 2 (≈ 3.42 µM) | 2 (≈ 3.42 µM) | 8 (≈ 13.7 µM) | 1 (≈ 1.71 µM) | 2 (≈ 3.42 µM) | 2 (≈ 3.42 µM) | 1 (≈ 1.71 µM) | – | – | – | – | – | –
3 | GENTAMICIN | 0.25 | 0.25 | – | 1 | – | – | 2 | 1 | 2 | 2 | 1 | 2 | 2 | – | – | – | – | – | – | –
4 | O=C(O)c1cn(C2CC2)c2cc(N3CCNCC3)c(F)cc2c1=O [CIPROFLOXACIN] | 0.12 (≈ 0.362 µM) | – | – | 1 (≈ 3.02 µM) | – | – | – | – | – | – | 0.12 (≈ 0.362 µM) | – | – | – | – | – | – | – | – | –
5 | C[C@H]1[C@H](NC(=O)/C(=N\OC(C)(C)C(=O)O)c2csc(N)n2)C(=O)N1S(=O)(=O)O [AZTREONAM] | 4 (≈ 9.19 µM) | 1 (≈ 2.3 µM) | 1 (≈ 2.3 µM) | 1 (≈ 2.3 µM) | 1 (≈ 2.3 µM) | 1 (≈ 2.3 µM) | – | 1 (≈ 2.3 µM) | – | – | 4 (≈ 9.19 µM) | – | – | 4 (≈ 9.19 µM) | – | – | – | – | – | –
6 | NC[C@H]1O[C@H](O[C@H]2[C@H](O)[C@@H](O[C@H]3O[C@H](CO)[C@@H](O)[C@H](N)[C@H]3O)[C@H](N)C[C@@H]2N)[C@H](N)C[C@@H]1O [TOBRAMYCIN] | 0.25 (≈ 0.535 µM) | 0.12 (≈ 0.257 µM) | 0.25 (≈ 0.535 µM) | 0.25 (≈ 0.535 µM) | 0.25 (≈ 0.535 µM) | 0.25 (≈ 0.535 µM) | 0.5 (≈ 1.07 µM) | 0.25 (≈ 0.535 µM) | 0.5 (≈ 1.07 µM) | 1 (≈ 2.14 µM) | 0.25 (≈ 0.535 µM) | 0.5 (≈ 1.07 µM) | 0.5 (≈ 1.07 µM) | 0.25 (≈ 0.535 µM) | – | – | – | – | – | –
7 | CO/N=C(\C(=O)N[C@@H]1C(=O)N2C(C(=O)[O-])=C(C[N+]3(C)CCCC3)CS[C@H]12)c1csc(N)n1 | 2 (≈ 4.16 µM) | 4 (≈ 8.32 µM) | 8 (≈ 16.6 µM) | 2 (≈ 4.16 µM) | 8 (≈ 16.6 µM) | 8 (≈ 16.6 µM) | 2 (≈ 4.16 µM) | 8 (≈ 16.6 µM) | – | – | – | – | – | – | – | – | – | – | – | –
8 | O=C(N[C@H](CO)[C@H](O)c1ccc([N+](=O)[O-])cc1)C(Cl)Cl [CHLORAMPHENICOL] | 64 (≈ 198 µM) | 128 (≈ 396 µM) | 128 (≈ 396 µM) | 128 (≈ 396 µM) | 128 (≈ 396 µM) | 128 (≈ 396 µM) | 64 (≈ 198 µM) | 128 (≈ 396 µM) | 64 (≈ 198 µM) | 32 (≈ 99 µM) | 64 (≈ 198 µM) | 64 (≈ 198 µM) | 32 (≈ 99 µM) | 64 (≈ 198 µM) | – | – | – | – | – | –
9 | C[C@@H](O)[C@H]1C(=O)N2C(C(=O)O)=C(SCCNC=N)C[C@H]12 [IMIPENEM ANHYDROUS] | 2 (≈ 6.68 µM) | 0.12 (≈ 0.401 µM) | 0.5 (≈ 1.67 µM) | 2 (≈ 6.68 µM) | 0.5 (≈ 1.67 µM) | 0.5 (≈ 1.67 µM) | 2 (≈ 6.68 µM) | 0.5 (≈ 1.67 µM) | 4 (≈ 13.4 µM) | 2 (≈ 6.68 µM) | 2 (≈ 6.68 µM) | 2 (≈ 6.68 µM) | 1 (≈ 3.34 µM) | 2 (≈ 6.68 µM) | – | – | – | – | – | –
10 | O=C(Cc1cccs1)N[C@@H]1C(=O)N2C(C(=O)O)=C(/C=C/c3ccc([N+](=O)[O-])cc3[N+](=O)[O-])CS[C@H]12 | – | – | – | – | – | – | – | – | – | – | – | – | – | – | 2680 | 2670 | 4550 | 5140 | 3110 | 1820
